Measured values: ChEMBL document CHEMBL1139492, “Structure-activity relationships and effects on neuroactive steroid synthesis in a series of 2-phenylimidazo[1,2-a]pyridineacetamide peripheral benzodiazepine receptors ligands” (J Med Chem, 2005)

Assays:
Translocator protein [1] = biological target: T1, Translocator protein (Rattus norvegicus, UniProt P16257); test: Displacement of [3H]PK11195 from peripheral benzodiazepine receptor of rat cerebral cortex; type: tissue-based
Method in brief: (§1)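 Rat tissue (cerebral cortex, ovary) homogenised in 50 vol PBS pH 7.4 at 4 °C, spun at 40 000g for 30 min, washed, resuspended in 10 vol PBS. […] Filtration on polyethyleneimine-soaked GF/B filters, scintillation counting. […] Means of three experiments in duplicate; Ki reported.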

[2] = biological target: Benzodiazepine receptors; peripheral & central (Rattus norvegicus) (UniProt O09028+P15431+P18506+P18508+P19969+P20236+P23574+P23576+P28471+P28473+P30191+P62813+P63079+P63138+Q91ZM7+Q9ES14+P16257); test: Ratio of inhibition for peripheral benzodiazepine receptor of rat ovary and central benzodiazepine GABA-A receptor; type: tissue-based; parameters: scale not given here; details: Female gonad
Translocator protein [3] = biological target: T1, Translocator protein; test: Inhibitory concentration against peripheral benzodiazepine receptor of rat ovary; type: tissue-based, Female gonad; method in brief: as §1
[4] = biological target: GABA-A receptor; anion channel; test: Inhibitory concentration of central benzodiazepine GABA-A receptor of rat cerebral cortex; type: tissue-based
Method in brief: (§2)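 Rat cerebral cortex homogenised in 50 vol ice-cold 50 mM Tris-HCl pH 7.4, spun twice at 20 000g for 10 min. Membranes (0.4–0.5 mg protein) incubated with [3H]flunitrazepam for 60 min at 0 °C. Rapid filtration on GF/B filters, scintillation counting. Nonspecific binding with 5 μM diazepam. Means of three experiments in duplicate; Ki reported.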

Translocator protein [5] = biological target: T1, Translocator protein; test: Displacement of [3H]-PK11195 from peripheral benzodiazepine receptor of rat ovary; type: tissue-based, Female gonad; method in brief: as §1
Translocator protein [6] = biological target: T1, Translocator protein; test: Inhibitory concentration against peripheral benzodiazepine receptor of rat cerebral cortex; type: tissue-based; method in brief: as §1
[7] = biological target: GABA-A receptor; anion channel; test: Displacement of [3H]flunitrazepam from central benzodiazepine GABA-A receptor of rat cerebral cortex; type: tissue-based; method in brief: as §2

T1 sequence (P16257 whole entry, looked up): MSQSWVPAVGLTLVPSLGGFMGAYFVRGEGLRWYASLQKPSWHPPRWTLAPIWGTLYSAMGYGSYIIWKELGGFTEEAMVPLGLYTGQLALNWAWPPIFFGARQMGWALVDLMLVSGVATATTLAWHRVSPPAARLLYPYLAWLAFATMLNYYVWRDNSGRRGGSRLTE

Row | SMILES | Ki (Translocator protein [1]) | Selectivity index [2] | IC50 (Translocator protein [3]) | pIC50 [4] | Ki (Translocator protein [5]) | IC50 (Translocator protein [6]) | Ki [7]
1 | CCCCN(CCCC)C(=O)Cc1c(-c2ccc(Cl)cc2)nc2ccc(Cl)cn12 | 1.69 nM | 1.12 | 6.73 nM | 7.051 | 4.77 nM | 3.27 nM | 68.9 nM
2 | O=C(Cc1c(-c2ccc(Cl)cc2)nc2c(Cl)cc(Cl)cn12)NCc1ccccc1 | 98.8 nM | – | – | 5 | – | 169 nM | 7010 nM
3 | O=C(Cc1c(-c2ccc(Cl)cc2)nc2c(Cl)cc(Cl)cn12)N1CCc2ccccc2C1 | 2.97 nM | 2.45 | 35.6 nM | 5 | 25.3 nM | 4.86 nM | 6880 nM
4 | CC(C(=O)N(C)Cc1ccccc1)c1c(-c2ccc(Cl)cc2)nc2c(Cl)cc(Cl)cn12 (stereo not drawn) | 5770 nM | – | 11600 nM | 5 | 8330 nM | 9890 nM | 7010 nM
5 | O=C(Cc1c(-c2ccc(Cl)cc2)nc2c(Cl)cc(Cl)cn12)N1CCN(Cc2ccccc2)CC1 | 12700 nM | -1.86 | 726000 nM | 5 | 516000 nM | 20800 nM | 6880 nM
6 | CCCCCCN(CCCCCC)C(=O)Cc1c(-c2ccc(Cl)cc2)nc2c(Cl)cc(Cl)cn12 | 222 nM | 0.584 | 2610 nM | 5 | 1890 nM | 377 nM | 7750 nM
7 | CC(C(=O)N(C)C1CCCCC1)c1c(-c2ccc(Cl)cc2)nc2c(Cl)cc(Cl)cn12 (stereo not drawn) | 2990 nM | 0.513 | 3070 nM | 5 | 2210 nM | 5150 nM | 7010 nM
8 | CN(Cc1ccccc1)C(=O)Cc1c(-c2ccc(Cl)cc2)nc2c(Cl)cc(Cl)cn12 | 1.38 nM | – | – | 5 | – | – | 6880 nM
9 | CCCCCCN(CCCCCC)C(=O)Cc1c(-c2ccc(Cl)cc2)nc2ccc(Cl)cn12 | 3.01 nM | 1.83 | 48.8 nM | 5.481 | 35.3 nM | 5.11 nM | 2560 nM
10 | CCCCNC(=O)Cc1c(-c2ccc(Cl)cc2)nc2c(Cl)cc(Cl)cn12 | 170 nM | 1.54 | 290 nM | 5 | 170 nM | 390 nM | 6880 nM
11 | O=C(Cc1c(-c2ccccc2)nc2c(Cl)cc(Cl)cn12)N1CCc2ccccc2C1 | 23.6 nM | 1.64 | 231 nM | 5 | 164 nM | 38.7 nM | 6880 nM
12 | CCOC(=O)C1CCCN(C(=O)Cc2c(-c3ccc(Cl)cc3)nc3c(Cl)cc(Cl)cn23)C1 (stereo not drawn) | 79.8 nM | 0.597 | 2530 nM | 5 | 1740 nM | 143 nM | 6880 nM
13 | CN(CCc1ccccn1)C(=O)Cc1c(-c2ccc(Cl)cc2)nc2c(Cl)cc(Cl)cn12 | 530 nM | 0.294 | 5080 nM | 5 | 3690 nM | 899 nM | 7750 nM
14 | CN(CCc1ccccn1)C(=O)Cc1c(-c2ccccc2)nc2c(Cl)cc(Cl)cn12 | 1280 nM | 0.296 | 5060 nM | 5 | 3670 nM | 2170 nM | 7750 nM
15 | CCCCN(CCCC)C(=O)Cc1c(-c2ccc(Cl)cc2)nc2ccccn12 | – | 1.19 | – | – | – | – | –
16 | CCCN(CCC)C(=O)C(C)c1c(-c2ccc(Cl)cc2)nc2c(Cl)cc(Cl)cn12 (stereo not drawn) | 701 nM | 0.572 | 2680 nM | 5 | 1930 nM | 1200 nM | 7010 nM
